The source of these data is publication PMC3747594 (ACS Chemical Biology, 2013).

Residue numbers refer to the chain shown, from its start. Several values for one entry are separate records, joined by “and”; a condition that tells them apart may be missing. Identical values can stand only once.

The test system of test [1] is K2P2.1 (TREK-1). The conditions noted are these: at 1.6 mM; cited from earlier work.
For test [2], the target named is T1, K2P2.1 (TREK-1) (Mus musculus, UniProt P97438).
T1 sequence (P97438 1-411 isoform P97438-2): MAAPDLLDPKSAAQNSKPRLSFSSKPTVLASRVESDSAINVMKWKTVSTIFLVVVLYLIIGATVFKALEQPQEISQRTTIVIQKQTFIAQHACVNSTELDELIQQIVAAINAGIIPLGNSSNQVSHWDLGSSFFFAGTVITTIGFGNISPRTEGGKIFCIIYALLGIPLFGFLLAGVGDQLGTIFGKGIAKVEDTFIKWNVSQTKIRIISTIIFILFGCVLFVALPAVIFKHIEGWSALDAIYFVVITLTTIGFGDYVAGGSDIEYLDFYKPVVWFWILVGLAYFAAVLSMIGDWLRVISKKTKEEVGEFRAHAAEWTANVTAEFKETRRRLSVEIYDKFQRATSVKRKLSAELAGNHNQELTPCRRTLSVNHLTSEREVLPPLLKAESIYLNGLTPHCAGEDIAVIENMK
In words: Two-electrode voltage clamp in Xenopus oocytes, K2P2.1. The class given is cell-based, Murine. Background: In two-electrode clamp one electrode senses voltage and the other passes current.

Test [3] deals with T1, K2P2.1 (TREK-1). Description: Excised membrane patches. The class given is cell-based, Murine. Conditions: 0 mV, 20 μM.
The target in test [4] is T2, K2P2.1 (TREK-1) G137I (Mus musculus, UniProt P97438, G152I).
T2 sequence (P97438 1-411 isoform P97438-2 G137I): T1 sequence (P97438 1-411 isoform P97438-2) with G137I
In words: Two-electrode voltage clamp in Xenopus oocytes, G137I mutant. The class given is cell-based, Murine.

Test [5] concerns the target T3, K2P18.1 (TRESK) (Mus musculus, UniProt Q6VV64).
T3 sequence (Q6VV64 1-394): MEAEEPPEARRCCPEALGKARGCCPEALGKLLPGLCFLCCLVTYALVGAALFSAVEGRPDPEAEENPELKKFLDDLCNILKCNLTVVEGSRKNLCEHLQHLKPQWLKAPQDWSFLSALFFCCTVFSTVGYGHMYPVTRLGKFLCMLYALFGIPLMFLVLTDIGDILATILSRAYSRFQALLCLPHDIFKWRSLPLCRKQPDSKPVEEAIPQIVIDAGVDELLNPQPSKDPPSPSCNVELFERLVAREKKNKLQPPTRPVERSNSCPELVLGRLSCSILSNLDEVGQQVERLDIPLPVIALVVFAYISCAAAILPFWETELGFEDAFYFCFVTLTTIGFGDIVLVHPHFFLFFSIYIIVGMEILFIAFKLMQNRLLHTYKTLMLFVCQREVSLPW
Description: Two-electrode voltage clamp in Xenopus oocytes, K2P18.1. Conditions: at 100 μM compound. The class given is cell-based, Murine. A digest of the protocol: (§1)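 Murine channel cDNAs in pGEMHE/pMO were expressed in Xenopus oocytes and recorded by two-electrode voltage clamp. Bath contained 2 mM [K+]o at pH 7.4. Currents were elicited by a −150 to 50 mV ramp from a −80 mV holding potential. Responses were normalized to basal channel activity and fit with a modified Hill equation (EC50, Imax/Imin, Hill coefficient H). Values are mean ± SD or SEM from ≥2 independent experiments.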

In test [6] the target is T1, K2P2.1 (TREK-1). In words: Whole cell patch clamp in HEK-293T cells, K2P2.1. In kind it is cell-based, Murine. Background: Patch clamp records ionic current or voltage across a cell membrane.
In test [7] the target is K2P3.1 (TASK-1) (Mus musculus, UniProt O35111). In words: Two-electrode voltage clamp in Xenopus oocytes, K2P3.1. The conditions noted are these: at 100 μM compound. In kind it is cell-based, Murine. A digest of the protocol: as §1
Sequence of K2P3.1 (TASK-1) (O35111 whole entry): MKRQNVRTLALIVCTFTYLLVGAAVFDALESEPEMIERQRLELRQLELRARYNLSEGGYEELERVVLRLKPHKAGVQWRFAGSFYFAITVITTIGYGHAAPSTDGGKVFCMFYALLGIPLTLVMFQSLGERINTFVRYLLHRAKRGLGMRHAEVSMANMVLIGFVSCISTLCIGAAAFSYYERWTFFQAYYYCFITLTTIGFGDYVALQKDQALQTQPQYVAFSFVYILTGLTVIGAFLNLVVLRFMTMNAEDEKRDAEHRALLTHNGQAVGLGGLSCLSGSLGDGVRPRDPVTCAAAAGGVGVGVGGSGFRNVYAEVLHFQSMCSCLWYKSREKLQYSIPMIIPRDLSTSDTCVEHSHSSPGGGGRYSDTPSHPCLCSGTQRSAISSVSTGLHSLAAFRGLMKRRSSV
The target in test [8] is T4, K2P5.1 (TASK-2) (Mus musculus, UniProt F6V9U5).
T4 sequence (F6V9U5 1-502): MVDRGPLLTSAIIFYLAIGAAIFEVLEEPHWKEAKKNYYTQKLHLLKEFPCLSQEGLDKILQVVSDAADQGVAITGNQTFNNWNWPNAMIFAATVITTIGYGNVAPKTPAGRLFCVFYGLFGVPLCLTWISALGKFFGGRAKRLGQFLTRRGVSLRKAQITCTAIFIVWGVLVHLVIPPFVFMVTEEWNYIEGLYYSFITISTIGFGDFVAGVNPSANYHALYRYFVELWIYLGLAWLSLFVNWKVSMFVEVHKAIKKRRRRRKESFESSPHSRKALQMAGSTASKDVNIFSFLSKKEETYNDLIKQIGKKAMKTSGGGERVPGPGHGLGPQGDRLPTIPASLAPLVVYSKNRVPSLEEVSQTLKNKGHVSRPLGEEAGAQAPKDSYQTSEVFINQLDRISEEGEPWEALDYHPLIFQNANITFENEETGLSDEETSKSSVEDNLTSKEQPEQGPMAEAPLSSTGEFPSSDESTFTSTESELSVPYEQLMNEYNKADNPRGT
In words: Two-electrode voltage clamp in Xenopus oocytes, K2P5.1. In kind it is cell-based, Murine. The conditions noted are these: at 100 μM compound. A digest of the protocol: as §1

For test [9], the target named is Kv7.2 (KCNQ2) (Homo sapiens, UniProt O43526). In words: Two-electrode voltage clamp in Xenopus oocytes, Kv7.2. The class given is cell-based. Conditions: at 100 μM.
Sequence of Kv7.2 (KCNQ2) (O43526 whole entry): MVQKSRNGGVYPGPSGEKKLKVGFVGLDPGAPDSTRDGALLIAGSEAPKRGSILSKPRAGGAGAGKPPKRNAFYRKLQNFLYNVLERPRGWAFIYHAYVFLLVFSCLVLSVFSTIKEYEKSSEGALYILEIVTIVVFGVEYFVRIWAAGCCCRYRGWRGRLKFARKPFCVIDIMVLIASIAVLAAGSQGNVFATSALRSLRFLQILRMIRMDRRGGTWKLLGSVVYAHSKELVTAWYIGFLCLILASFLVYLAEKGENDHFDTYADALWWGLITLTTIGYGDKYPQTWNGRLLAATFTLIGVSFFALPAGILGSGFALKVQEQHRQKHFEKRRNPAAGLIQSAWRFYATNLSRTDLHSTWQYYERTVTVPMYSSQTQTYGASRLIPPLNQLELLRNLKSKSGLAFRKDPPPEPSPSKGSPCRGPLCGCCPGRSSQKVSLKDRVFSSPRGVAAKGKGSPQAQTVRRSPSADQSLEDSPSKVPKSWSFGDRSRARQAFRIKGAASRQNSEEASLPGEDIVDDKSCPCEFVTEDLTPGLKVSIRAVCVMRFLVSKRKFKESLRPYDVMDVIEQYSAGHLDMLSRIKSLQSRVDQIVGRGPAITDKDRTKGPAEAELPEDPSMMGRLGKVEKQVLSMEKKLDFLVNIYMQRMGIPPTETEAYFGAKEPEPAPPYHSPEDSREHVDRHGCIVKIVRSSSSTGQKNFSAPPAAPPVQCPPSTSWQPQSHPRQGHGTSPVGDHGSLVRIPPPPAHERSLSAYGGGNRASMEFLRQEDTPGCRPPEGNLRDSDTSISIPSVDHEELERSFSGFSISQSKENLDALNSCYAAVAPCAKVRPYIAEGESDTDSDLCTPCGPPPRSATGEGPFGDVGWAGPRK
Test [10] has as its target T5, K2P2.1 (TREK-1)-3G (Mus musculus, UniProt P97438).
T5 sequence (P97438 16-426): T1 sequence (P97438 1-411 isoform P97438-2) with M1V
In words: Two-electrode voltage clamp in Xenopus oocytes, 3G mutant. In kind it is cell-based, Murine.

The target in test [11] is T6, K2P10.1 (TREK-2) (Mus musculus, UniProt Q8BUW1).
T6 sequence (Q8BUW1 1-535): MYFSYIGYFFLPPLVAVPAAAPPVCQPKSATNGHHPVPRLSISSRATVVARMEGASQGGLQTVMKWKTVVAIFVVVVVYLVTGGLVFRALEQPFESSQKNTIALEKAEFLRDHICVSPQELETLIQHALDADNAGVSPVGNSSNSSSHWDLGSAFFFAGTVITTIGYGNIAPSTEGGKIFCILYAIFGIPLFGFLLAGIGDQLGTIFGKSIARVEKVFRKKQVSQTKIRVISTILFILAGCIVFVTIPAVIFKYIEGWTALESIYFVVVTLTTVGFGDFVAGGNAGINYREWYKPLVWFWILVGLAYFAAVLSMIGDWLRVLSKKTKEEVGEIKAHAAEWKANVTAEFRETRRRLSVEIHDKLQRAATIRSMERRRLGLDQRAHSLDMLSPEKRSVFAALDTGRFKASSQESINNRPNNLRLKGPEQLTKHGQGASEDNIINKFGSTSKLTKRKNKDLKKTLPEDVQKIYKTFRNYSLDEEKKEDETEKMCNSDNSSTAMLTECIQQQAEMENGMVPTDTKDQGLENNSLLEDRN
In words: Two-electrode voltage clamp in Xenopus oocytes, K2P10.1. The class given is cell-based, Murine. A digest of the protocol: as §1

The target of test [12] is T7, K2P2.1 (TREK-1) W275S (Mus musculus, UniProt P97438, W290S).
T7 sequence (P97438 1-411 isoform P97438-2 W275S): T1 sequence (P97438 1-411 isoform P97438-2) with W275S
In words: Two-electrode voltage clamp in Xenopus oocytes, W275S mutant. The class given is cell-based, Murine. Summed up: as §1

Test [13] concerns the target T8, K2P4.1 (TRAAK) (Mus musculus, UniProt O88454).
T8 sequence (O88454 1-398): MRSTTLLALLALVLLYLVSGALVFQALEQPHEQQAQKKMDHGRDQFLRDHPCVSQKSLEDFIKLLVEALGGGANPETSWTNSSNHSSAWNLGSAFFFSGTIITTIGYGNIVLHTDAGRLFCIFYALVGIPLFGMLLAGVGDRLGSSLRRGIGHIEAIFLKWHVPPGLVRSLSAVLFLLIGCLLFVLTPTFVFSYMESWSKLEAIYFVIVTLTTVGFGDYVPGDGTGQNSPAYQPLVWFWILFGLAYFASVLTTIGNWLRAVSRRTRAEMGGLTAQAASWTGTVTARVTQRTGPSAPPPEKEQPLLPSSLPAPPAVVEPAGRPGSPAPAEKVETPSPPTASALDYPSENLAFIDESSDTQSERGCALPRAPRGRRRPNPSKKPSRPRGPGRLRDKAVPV
Description: Two-electrode voltage clamp in Xenopus oocytes, K2P4.1. In kind it is cell-based, Murine. A digest of the protocol:
as §1

Test [14] concerns the target K2P9.1 (TASK-3) (Mus musculus, UniProt Q3LS21). Description: Two-electrode voltage clamp in Xenopus oocytes, K2P9.1. The class given is cell-based, Murine. A digest of the protocol:
as §1

Setting [15] is: whole-cell, HEK-293T, 0 mV, 20 μM.

Sequence of K2P9.1 (TASK-3) (Q3LS21 whole entry): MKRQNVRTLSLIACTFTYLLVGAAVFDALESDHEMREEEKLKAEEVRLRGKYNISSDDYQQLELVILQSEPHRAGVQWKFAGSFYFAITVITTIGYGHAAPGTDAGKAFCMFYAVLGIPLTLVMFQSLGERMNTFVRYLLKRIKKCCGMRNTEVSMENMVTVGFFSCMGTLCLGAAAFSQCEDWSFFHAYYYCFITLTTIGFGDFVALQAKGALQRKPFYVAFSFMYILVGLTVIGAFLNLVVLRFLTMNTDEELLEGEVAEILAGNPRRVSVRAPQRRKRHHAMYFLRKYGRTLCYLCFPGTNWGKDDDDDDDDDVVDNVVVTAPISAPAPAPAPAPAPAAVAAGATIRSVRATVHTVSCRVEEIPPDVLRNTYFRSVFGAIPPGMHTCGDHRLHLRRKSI

As for `ClC(Cl)Cl` [chloroform], in test [1], the “reported activation (fold)” value is 5.5 fold.
For the molecule `CC1(C)c2cc(Cl)ccc2N(CCc2nnn[nH]2)c2ccc(Cl)cc21` [ML67-33, 2,7-dichloro-9,9-dimethyl-10-[2-(1H-tetrazol-5-yl)-ethyl]-9,10-dihydro-acridine], the “improved potency (fold)” value in [2] (EC50 compared to ML67-18) is listed as 5 fold. The “H (cooperativity coefficient from the Hill equation)” value in [2] (Xenopus oocytes) came out at 3.6 ± 0.4; in test [6] (HEK293 cells), 2.3 ± 0.7; in [10], 2.2 ± 0.4; in [11] it was 1.6 ± 0.6; in test [12], 1.6 ± 0.7; in test [13], 1.8 ± 0.4. For the same molecule, the “Emax (fold)” value in test [2] (Xenopus oocytes, at 100 μM compound) was 11.1 ± 0.4 fold; in test [2] (Xenopus oocytes, normalized to basal activity), 11.1 ± 0.4 fold and ~11 fold; in test [4] (at 150 μM) it was 0.9 ± 0.1 at 150 μM fold; in test [5] it was 0.9 ± 0.1 fold and 0.9 ± 0.1 ^d fold; in [6] (HEK293 cells), 11.4 ± 1.1 fold; in [7], 1.1 ± 0.0 fold and 1.1 ± 0.1 ^d fold. Moreover, the “Emax (fold)” value in test [8] is 2.0 ± 0.1 fold; in test [11], 11.4 ± 1.8 fold; in test [12], 5.1 ± 0.6 fold; in test [13] (at 100 μM compound), 14.7 ± 1.12 fold and 14.7 ± 1.1 fold and 14.7 ± 1.1 ^d fold; in test [14] (at 150 μM), 2.1 ± 0.4 at 150 μM fold. For the same molecule, the t1/2act in [3] (inside-out patch) amounted to 10.8 ± 1.3 s; in test [3] (outside-out patch), 4.6 ± 0.9 s. Also, the values for the t1/2wash in test [3] (inside-out patch) and in test [3] (outside-out patch) were 22.0 ± 5.1 s and 3.1 ± 0.7 s, respectively. Besides, the “response to activation (in words)” value in test [4] was “completely resistant”. The Emax in test [6] (HEK cells, at 100 μM) is on record as 11.4 ± 1.1; in test [11] (at 100 μM), 11.4 ± 1.8; in test [14] (at 100 μM) it was 1.7 ± 0.3. The “half-maximal activation time (t1/2act)” value in [6] (setting [15]) is 4.1 ± 0.5 s. The “time of return to baseline following washout (t1/2wash)” value in test [6] (setting [15]) came out at 3.9 ± 0.5 s. For the same molecule, in test [9], the “effect on Kv7.2 (KCNQ2) (in words)” value is “no effect”. For the same molecule, the EC50 (in general, the concentration at which the effect is half-maximal) in test [10] was 49.4 ± 1.1 µM.
